# Sampled rows, rich in hits. Any-hit rate of the full collection: about 2.8%.
# NPY-Y1 PAM-ag – human NPY-Y1 potentiation or agonism, primary screen | NPY-Y1 expressing cells, potentiator/agonist activation | 0.37% of 220,000 active | AID 1304 | activation, % at 3.6 µM; in the data active = activation above about 33%, passing the limit was not always enough;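 also: cells stimulated with NPY at EC10 then isoproterenol at EC100; 0% = low agonist plus stimulus and 100% = saturating agonist plus stimulus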
# NPY-Y2 antag – NPY-Y2 (human) receptor antagonism; inhibition, % at 2.7 µM; NPY-Y2 expressing cells, antagonist mode; 0.99% of 140,000 active; AID 793; P49146; in the data active = inhibition above about 17%;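 also: 0% = vehicle with agonist challenge and 100% = reference antagonist with challenge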
# EP2 mod – modulates human prostaglandin E2 receptor EP2 signaling; P43116; 0.83% of 260,000 active; EP2-expressing cells, cAMP HTRF FRET, PGE2 co-stimulation; induction, % at 25 µM;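 active = compounds whose cAMP rise, as percent of the full-agonist control response, exceeds 60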;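 also: rat C6 glioma line stably carrying human EP2 under a CMV promoter; the protocol text gives 20 µM as final concentration; 100% = response of wells given 1 µM PGE2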
# Target sequence (P43116 whole entry, looked up): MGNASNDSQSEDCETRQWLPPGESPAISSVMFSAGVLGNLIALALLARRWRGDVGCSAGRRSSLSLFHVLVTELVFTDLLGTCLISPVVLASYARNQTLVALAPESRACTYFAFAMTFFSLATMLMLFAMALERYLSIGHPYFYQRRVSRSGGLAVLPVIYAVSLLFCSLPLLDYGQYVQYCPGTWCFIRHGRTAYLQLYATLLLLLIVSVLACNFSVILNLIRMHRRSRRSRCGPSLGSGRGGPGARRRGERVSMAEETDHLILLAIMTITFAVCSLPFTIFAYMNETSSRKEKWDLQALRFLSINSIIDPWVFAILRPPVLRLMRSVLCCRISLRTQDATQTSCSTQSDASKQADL
# PGE2 EP2 inh – EP2 receptor (human) inhibition | C6 glioma cells expressing human EP2, cAMP TR-FRET; cells stimulated with saturating PGE2 | 0.52% of 260,000 active | inhibition, % at 25 µM | P43116;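 active = percent inhibition above 40 after rounding to a whole number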;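 also: rat C6 glioma host cells with rolipram phosphodiesterase inhibitor present; the protocol text gives 20 µM as final concentration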
# NPY2 pot ag – potentiators or agonists of human neuropeptide Y receptor Y2 | 0.45% of 220,000 active | cells expressing NPY-Y2, potentiator/agonist read-out | activation, % at 3.6 µM | P49146; in the data active = activation above about 27%;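 also: cells stimulated with NPY near EC25 plus isoproterenol at EC100; 0% = vehicle plus submaximal agonist and 100% = vehicle plus saturating agonist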
# NPY Y1 blocker – blocks the human neuropeptide Y Y1 receptor. 1% of 200,000 active. inhibition, % at 3.6 µM. HEK293-CNG Y1 cells, membrane potential fluorescence; NPY at EC95, then isoproterenol;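 active = inhibition above the campaign mean inhibition of all tested compounds plus 3 SD, cut at about 20% in these data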;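 also: 0% = DMSO wells given NPY plus isoproterenol and 100% = isoproterenol alone without NPY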
#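 Material: Y1- and CNG-channel-expressing HEK293 cells / Probe or stimulus: NPY 25 nM then isoproterenol 1 µM plus Ro 20-1724 25 µM / Doses: 3.6 µM single dose, DMSO 0.4% / Schedule: compound incubation 1 h at room temperature, readout 45 min post-stimulation / Signal: membrane potential fluorescence / Benchmarks: isoproterenol-only wells as full block versus NPY-plus-isoproterenol wells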
# NPY-Y1 antag ct – antagonizes human NPY-Y1, counter-screen to NPY-Y2 antagonists; shares compounds with NPY-Y2 antag; cell-based NPY-Y1 antagonism counterscreen; inhibition, % at 3.6 µM; 19% of 710 active; AID 1256; in the data active = inhibition above about 20%;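 also: cells challenged with NPY then isoproterenol with cAMP sensed through a CNG channel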
# NPY2 antag conf – human NPY-Y2 antagonism, confirmation. 32% of 710 active. AID 1257. inhibition, % at 2.8 µM. shares compounds with NPY-Y2 antag. HEK293 NPY-Y2 CNG channel, membrane potential fluorescence;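 active = mean inhibition of triplicate wells above the hit cutoff set in the primary screen, cut at about 17% in these data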;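 also: 0% = DMSO with NPY challenge and 100% = BIIE0246 high control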
# The depositor's hits bear a star; / = no result shown.
SMILES,NPY-Y1 PAM-ag,NPY-Y2 antag,EP2 mod,PGE2 EP2 inh,NPY2 pot ag,NPY Y1 blocker,NPY-Y1 antag ct,NPY2 antag conf
CC1CCN(c2ccccc2NC(=S)NC(=O)c2cccs2)CC1,-36.4,21.0*,48.1,10.6,-0.5,7.4,20.1*,15.3
Cc1ccc([N+](=O)[O-])cc1NC(=O)c1ccc(-c2ccccc2)cc1,-32.0,22.1*,-2.8,16.8,-6.4,19.0,9.3,11.9
Cc1ccc2cc(CN(Cc3cccs3)S(=O)(=O)c3ccc(F)cc3)c(=O)[nH]c2c1C,/,/,0.3,13.5,/,/,/,/
CCn1c(=N)n(CC(=O)C23CC4CC(CC(C4)C2)C3)c2ccccc21,-0.8,26.7*,-48.0,29.5,4.8,8.8,20.7*,32.1*
O=C(CSc1nnnn1-c1ccc(Cl)cc1)NC(=O)Nc1ccc2c(c1)OCCO2,-4.7,20.2*,-6.8,6.1,-3.4,16.9,15.3,15.1
COc1ccc(CCNC(=O)c2sc3ccccc3c2Cl)cc1OC,-10.0,26.1*,6.9,9.1,-16.0,10.9,11.1,11.2
O=c1[nH]c2ccc(S(=O)(=O)N3CCN(c4ccccc4F)CC3)cc2s1,-5.7,18.0*,-29.0,9.1,2.1,1.1,3.4,10.9
Cc1cccc(NC(=O)c2sc(Cl)nc2C)c1C,1.8,17.9*,-19.2,6.3,0.9,-3.2,-1.2,1.7
Cc1ccsc1CN(CCCN1CCOCC1)Cc1cccc2ncccc12,/,/,-2.5,5.0,/,/,/,/
COC(=O)c1cc2c(ccn2-c2ccc(F)cc2)n1Cc1ccc(C#N)cc1,0.0,18.7*,-86.5,10.7,0.6,1.1,10.4,9.5
O=c1n(Cc2ccc(Cl)cc2)c2sc3c(c2c2ncnn12)CCCC3,-30.6,40.8*,16.8,14.7,-14.7,0.3,22.5*,31.7*
CCCn1c(SCC(C)=O)nc2c1c(=O)[nH]c(=O)n2C,/,/,-38.7,3.6,/,/,/,/
CCOC(=O)c1ccc(N2C(=O)c3n[nH]c(-c4ccco4)c3C2c2ccc([N+](=O)[O-])cc2)cc1 (stereo not drawn),-62.6,25.7*,-25.4,3.8,-68.2,19.3,21.9*,16.9
O=C(Cc1ccc(O)cc1)N1CCC(c2nc3sc4c(c3c(=O)[nH]2)CCCC4)CC1,/,/,-28.0,/,/,/,/,/
c1coc(Cn2nnnc2CN2CCN(C3CCCC3)CC2)c1,-19.3,0.0,15.9,/,-4.1,7.9,/,/
C/C=C(/C)C(=O)O[C@@H]1c2c(ccc3ccc(=O)oc23)O[C@@H]1C(C)(C)OC(=O)/C(C)=C\C,-38.8,18.8*,48.0,6.6,-7.1,19.7,15.6,31.6*
Cc1c(Cl)cccc1NC(=O)CC1Sc2ccccc2NC1=O (stereo not drawn),23.3,/,-50.4,3.4,1.7,/,/,/
Clc1ccc(-c2cc(CSc3ccccc3)on2)cc1,-43.5,15.0,1.5,1.1,-3.5,8.5,/,/
O=C1COc2ccc(C(=O)Cn3nnc4sc5c(c4c3=O)CCCC5)cc2N1,/,/,-64.7,14.4,/,/,/,/
CCC(C)(C(=O)NC1CCCCC1)N(Cc1ccco1)C(=O)c1ccccn1 (stereo not drawn),-19.7,17.4*,1.8,9.6,-19.0,13.7,12.1,9.1
O=C(O)/C(=C\c1ccncc1)NC(=O)c1ccccc1,/,/,-0.3,8.8,/,/,/,/
Cc1cc2c(c(Sc3ccccc3)n1)C(=O)OC2,12.5,22.2*,37.2,4.2,4.6,0.4,-1.9,-0.2
CC(O)CNCc1ccc(-c2ccccc2)cc1 (stereo not drawn),1.1,7.8,0.5,3.8,0.1,6.3,/,/
Cc1ccc(OCC(=O)Nc2ccc(S(=O)(=O)Nc3nc(C)cc(C)n3)cc2)c(C)c1,/,/,2.6,9.4,/,/,/,/
COc1ccc(C(=O)N/C(=C/c2cccs2)C(=O)NCCCn2ccnc2)cc1OC,-3.4,21.6*,3.5,4.1,-0.9,-2.0,-1.8,4.4
COCCn1c(SCC(=O)Nc2sc3c(c2C(N)=O)CCC3)nc2ccccc2c1=O,/,/,-74.8,12.8,/,/,/,/

# Assay outcomes deposited in PubChem BioAssay by several laboratories.
